Measured values reported in ChEMBL document CHEMBL5303300, “EUbOPEN Chemogenomics Library - Multiplex” (2023).
Values joined by “and” are separate entries in the source; they are usually repeats but may differ in a detail not shown here. Equal values may be shown once.

Legend:
Format in all cases: toxicity, cell-based
Fibroblast = test: Multiplex assay against human fibroblast; conditions: number of replicates 2
How it was run: (§1)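 With compound added, live cells were imaged on a CQ1 microscope at 37°C and 5% CO2; staining with Hoechst33342, BioTracker Green Microtubule Cytoskeleton Dye, MitoTracker Red and Annexin V Alexa Fluor 680 had been done at seeding. The CellPathfinder machine-learning gating scheme split cells into Hoechst high-intensity objects or normal cells, normal cells into healthy, pyknosed or fragmented nuclei, and pyknosed cells into mitotic or apoptotic. The tubulin, mitochondrial-mass and membrane-permeability phenotypes are per cents of healthy-nucleus cells.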

HEK-293T = test: Multiplex assay against HEK293T; conditions: human, number of replicates 2; how it was run: as §1
U2OS = test: Multiplex assay against U2OS; conditions: human, number of replicates 2; how it was run: as §1
[1] = 12 h, 1 µM, compound concentration 1 uM
[2] = 12 h, 10 µM, compound concentration 10 uM
[3] = 24 h, 1 µM, compound concentration 1 uM
[4] = 24 h, 10 µM, compound concentration 10 uM
[5] = 48 h, 1 µM, compound concentration 1 uM
[6] = 48 h, 10 µM, compound concentration 10 uM

CS(=O)(=O)c1ccc(C(=O)Nc2ccc(F)c(COc3ccc(Br)cc3CN3CC[C@H](O)C3)c2)c(Cl)c1.O=CO was tested, and the “Population Apoptotic (%)” value (Fibroblast; [1]) was 42% and 43%, the “Population Fragmented Nuclei (%)” value (Fibroblast; [1]) was 7% and 9% and the “Population Healthy Nuclei (%)” value (Fibroblast; [1]) was 63% and 67%. For the same compound, the “Population Hoechst High Intensity Objects (%)” value (Fibroblast; [1]) was 0%, the “Population Normal (%)” value (Fibroblast; [1]) was 100% and the “Total Cell Count” value (Fibroblast; [1]) was 217 and 239. The “Population Apoptotic (%)” value (Fibroblast; [2]) was 42% and 43%, the “Population Fragmented Nuclei (%)” value (Fibroblast; [2]) was 21% and the “Population Healthy Nuclei (%)” value (Fibroblast; [2]) was 50% and 52%. The “Population Hoechst High Intensity Objects (%)” value (Fibroblast; [2]) was 0%, the “Population Normal (%)” value (Fibroblast; [2]) was 100% and 99% and the “Total Cell Count” value (Fibroblast; [2]) was 194 and 258. For the same compound, the “Population Apoptotic (%)” value (Fibroblast; [3]) was 42% and 57%, the “Population Fragmented Nuclei (%)” value (Fibroblast; [3]) was 10% and 14% and the “Population Healthy Nuclei (%)” value (Fibroblast; [3]) was 64% and 69%. For the same compound, the “Population Hoechst High Intensity Objects (%)” value (Fibroblast; [3]) was 0%, the “Population Normal (%)” value (Fibroblast; [3]) was 100% and 99% and the “Total Cell Count” value (Fibroblast; [3]) was 220 and 253. The “Population Apoptotic (%)” value (Fibroblast; [4]) was 72% and 81%, the “Population Fragmented Nuclei (%)” value (Fibroblast; [4]) was 15% and the “Population Healthy Nuclei (%)” value (Fibroblast; [4]) was 62% and 52%. The “Population Hoechst High Intensity Objects (%)” value (Fibroblast; [4]) was 0%, the “Population Normal (%)” value (Fibroblast; [4]) was 100% and 99% and the “Total Cell Count” value (Fibroblast; [4]) was 197 and 255. The “Population Apoptotic (%)” value (Fibroblast; [5]) was 71% and 78%, the “Population Fragmented Nuclei (%)” value (Fibroblast; [5]) was 18% and 14% and the “Population Healthy Nuclei (%)” value (Fibroblast; [5]) was 64% and 73%. The “Population Hoechst High Intensity Objects (%)” value (Fibroblast; [5]) was 0%, the “Population Normal (%)” value (Fibroblast; [5]) was 99% and the “Total Cell Count” value (Fibroblast; [5]) was 244 and 243. The “Population Apoptotic (%)” value (Fibroblast; [6]) was 88%, the “Population Fragmented Nuclei (%)” value (Fibroblast; [6]) was 20% and 15% and the “Population Healthy Nuclei (%)” value (Fibroblast; [6]) was 58% and 63%. For the same compound, the “Population Hoechst High Intensity Objects (%)” value (Fibroblast; [6]) was 0%, the “Population Normal (%)” value (Fibroblast; [6]) was 100% and 98% and the “Total Cell Count” value (Fibroblast; [6]) was 178 and 242. The “Population Apoptotic (%)” value (HEK-293T; [1]) was 55% and 45%, the “Population Healthy Nuclei (%)” value (HEK-293T; [1]) was 81% and 82% and the “Population Mitotic Cells (%)” value (HEK-293T; [1]) was 44% and 54%. The “Population Normal (%)” value (HEK-293T; [1]) was 94% and 93%, the “Total Cell Count” value (HEK-293T; [1]) was 519 and 629 and the “Population Apoptotic (%)” value (HEK-293T; [2]) was 61% and 58%. The “Population Healthy Nuclei (%)” value (HEK-293T; [2]) was 87% and 82%, the “Population Normal (%)” value (HEK-293T; [2]) was 91% and 88% and the “Total Cell Count” value (HEK-293T; [2]) was 484 and 427. For the same compound, the “Population Apoptotic (%)” value (HEK-293T; [3]) was 60% and 47%, the “Population Healthy Nuclei (%)” value (HEK-293T; [3]) was 80% and 83% and the “Population Mitotic Cells (%)” value (HEK-293T; [3]) was 52%. For the same compound, the “Population Normal (%)” value (HEK-293T; [3]) was 92% and 93%, the “Total Cell Count” value (HEK-293T; [3]) was 796 and 885 and the “Population Apoptotic (%)” value (HEK-293T; [4]) was 69% and 68%. For the same compound, the “Population Healthy Nuclei (%)” value (HEK-293T; [4]) was 85% and 79%, the “Population Mitotic Cells (%)” value (HEK-293T; [4]) was 30% and the “Population Normal (%)” value (HEK-293T; [4]) was 90% and 91%. The “Total Cell Count” value (HEK-293T; [4]) was 489 and 456, the “Population Apoptotic (%)” value (HEK-293T; [5]) was 29% and 26% and the “Population Healthy Nuclei (%)” value (HEK-293T; [5]) was 83% and 86%. The “Population Mitotic Cells (%)” value (HEK-293T; [5]) was 70% and 73%, the “Population Normal (%)” value (HEK-293T; [5]) was 89% and 92% and the “Total Cell Count” value (HEK-293T; [5]) was 1639 and 1757. The “Population Apoptotic (%)” value (HEK-293T; [6]) was 74% and 55%, the “Population Healthy Nuclei (%)” value (HEK-293T; [6]) was 82% and 85% and the “Population Mitotic Cells (%)” value (HEK-293T; [6]) was 25% and 44%. For the same compound, the “Population Normal (%)” value (HEK-293T; [6]) was 86% and 90%, the “Total Cell Count” value (HEK-293T; [6]) was 548 and 631 and the “Population Apoptotic (%)” value (U2OS; [1]) was 60%. The “Population Healthy Nuclei (%)” value (U2OS; [1]) was 60% and 82%, the “Population Normal (%)” value (U2OS; [1]) was 100% and the “Population Pyknosed Nuclei (%)” value (U2OS; [1]) was 10%. The “Population Apoptotic (%)” value (U2OS; [2]) was 91% and 68%, the “Population Healthy Nuclei (%)” value (U2OS; [2]) was 41% and 73% and the “Population Normal (%)” value (U2OS; [2]) was 100% and 98%. For the same compound, the “Population Pyknosed Nuclei (%)” value (U2OS; [2]) was 22%, the “Population Apoptotic (%)” value (U2OS; [3]) was 77% and 65% and the “Population Healthy Nuclei (%)” value (U2OS; [3]) was 62% and 84%. The “Population Normal (%)” value (U2OS; [3]) was 100%, the “Population Pyknosed Nuclei (%)” value (U2OS; [3]) was 13% and the “Population Apoptotic (%)” value (U2OS; [4]) was 71% and 92%. The “Population Healthy Nuclei (%)” value (U2OS; [4]) was 61% and 47%, the “Population Normal (%)” value (U2OS; [4]) was 98% and 100% and the “Population Apoptotic (%)” value (U2OS; [5]) was 100% and 93%. The “Population Healthy Nuclei (%)” value (U2OS; [5]) was 67% and 88%, the “Population Normal (%)” value (U2OS; [5]) was 100% and the “Population Pyknosed Nuclei (%)” value (U2OS; [5]) was 9%. The “Population Apoptotic (%)” value (U2OS; [6]) was 94% and 89%, the “Population Healthy Nuclei (%)” value (U2OS; [6]) was 23% and 51% and the “Population Normal (%)” value (U2OS; [6]) was 97% and 100%. For the same compound, the “Population Pyknosed Nuclei (%)” value (U2OS; [6]) was 41% and 39%.
